Experimental data of several laboratories.
Protocols differ between the studies behind these lines.
FLT3 D835Y: Receptor-type tyrosine-protein kinase FLT3 (FLT3, Homo sapiens, UniProt P36888, D835Y)
FLT3 R834Q: Receptor-type tyrosine-protein kinase FLT3 (FLT3, Homo sapiens, UniProt P36888, R834Q)
FLT3: Receptor-type tyrosine-protein kinase FLT3 (FLT3, Homo sapiens, UniProt P36888)
FLT3 D835H: Receptor-type tyrosine-protein kinase FLT3 (FLT3, Homo sapiens, UniProt P36888, D835H)
FLT3 D835V: Receptor-type tyrosine-protein kinase FLT3 (FLT3, Homo sapiens, UniProt P36888, D835V)
FLT3 K663Q: Receptor-type tyrosine-protein kinase FLT3 (FLT3, Homo sapiens, UniProt P36888, K663Q)
FLT3 N841I: Receptor-type tyrosine-protein kinase FLT3 (FLT3, Homo sapiens, UniProt P36888, N841I)
FLT3 autoinhibited: Receptor-type tyrosine-protein kinase FLT3, autoinhibited (FLT3, Homo sapiens, UniProt P36888)

| SMILES | target | read-out | technique | concentration | remaining binding [%] |
| --- | --- | --- | --- | --- | --- |
| O=C(c1ccc(Nc2nccc(-c3cc4ccccc4s3)n2)cc1)N1CCC(N2CCCC2)CC1 | FLT3 D835Y | binding | competition with immobilised ligand | 1 µM | 28 |
| C[C@@H](c1ccc(-n2cnc3c(N)ncnc32)cc1)N1CCc2nn(C)c(Cc3ccccc3)c2C1=O | FLT3 R834Q | binding | competition with immobilised ligand | 0.1 µM | 88 |
| CNC(=O)[C@@H]1CC[C@@H](n2c(-c3ccc4cnccc4c3)nc3ccc(C(=O)NCc4cccc(C(N)=O)c4)cc32)C1 | FLT3 | binding | competition with immobilised ligand | 1 µM | 100 |
| COc1ncc2cc3ccccc3nc2c1C#N | FLT3 D835H | cell-free assay | competition with immobilised ligand | 5 µM | 89 |
| C=CC(=O)N1CCC(C(=O)NCC(=O)N2CCN(c3nc(-c4cnc(N)nc4C(F)F)nc(N4CCOCC4)n3)CC2)CC1 | FLT3 D835V | binding | competition with immobilised ligand | 1 µM | 61 |
| O=C(O)[C@H]1[C@H](Cn2nnc3ccccc3c2=O)CC[C@@H]1C(=O)c1ccc(OCCC2CCOCC2)cc1 | FLT3 R834Q | cell-free assay | competition with immobilised ligand | 1 µM | 96 |
| COc1cnc(Nc2cccc(S(N)(=O)=O)c2)nc1N1CCN(c2ccccc2)C(=O)C1 | FLT3 D835Y | binding | competition with immobilised ligand | 1 µM | 66 |
| CC(C)CC(=O)N1CCc2nc(-c3ccc(Br)cc3)nc(N(C)Cc3ccccc3)c2C1 | FLT3 K663Q | cell-free assay | competition with immobilised ligand | 0.1 µM | 100 |
| N[C@H]1CCN(c2nccc(-c3cnn4ncccc34)n2)C1 | FLT3 N841I | binding |  | 1 µM | 84 |
| Cc1noc([C@H]2C[C@@H](c3ccc(C(F)(F)F)cc3)CN(C(=O)N3CCS(=O)(=O)C3)C2)n1 | FLT3 autoinhibited | cell-free assay | competition with immobilised ligand | 1 µM | 100 |
| CCN1CCN(Cc2ccc(C(=O)Nc3ccc(C)c(Oc4ccc5c(c4)CC(=O)N5)c3)cc2C(F)(F)F)CC1 | FLT3 N841I | binding | competition with immobilised ligand | 1 µM | 81 |
| N#Cc1ccccc1CSc1nnc2c(n1)[nH]c1ccccc12 | FLT3 | binding | competition with immobilised ligand | 10 µM | 84 |
| F[C@@H]1CCN(c2nccc(-c3cnn4ncccc34)n2)C1 | FLT3 R834Q | binding |  | 1 µM | 100 |
| O=C(NCc1ncc(C(F)(F)F)cc1Cl)c1ccc2c(c1)C1(CCS(=O)(=O)CC1)[C@H](C1CC1)N2S(=O)(=O)c1ccc(F)cc1 | FLT3 R834Q | cell-free assay | competition with immobilised ligand | 1 µM | 90 |
| O=C(c1ccc(Nc2ncc(Cl)c(-c3cc4ccccc4s3)n2)cc1)N1CCC(N2CCCC2)CC1 | FLT3 D835H | binding | competition with immobilised ligand | 1 µM | 2.4 |
| Cc1c(C(=O)O)cc(-c2ccc(C3CCNCC3)cc2)c2ccc(-c3ccc(C(F)(F)F)cc3)cc12 | FLT3 | binding | competition with immobilised ligand | 1 µM | 100 |
| Cc1cnn2ncc(-c3ccnc(N(C)C)n3)c2c1 | FLT3 K663Q | binding |  | 1 µM | 100 |
| O=C(Nc1cnc(Oc2ccc(F)cc2)nc1)N1CCc2ncccc2[C@@H]1c1ccc(F)cc1 | FLT3 autoinhibited | cell-free assay | competition with immobilised ligand | 1 µM | 90 |

| SMILES | target | read-out | technique | concentration | remaining binding [%] |
| --- | --- | --- | --- | --- | --- |
| O=C(Nc1c[nH]nc1C(=O)NC1CCNCC1)c1cc(F)cc(F)c1 | FLT3 D835Y | binding | competition with immobilised ligand | 1 µM | 89 |
| CC1CCCN1c1nccc(-c2cnn3ncccc23)n1 (stereo not drawn) | FLT3 | binding |  | 1 µM | 100 |
| COc1cnc(Nc2cccc(S(N)(=O)=O)c2)nc1N1CCN(c2ccccc2)CC1 | FLT3 N841I | binding | competition with immobilised ligand | 1 µM | 21 |
| O=C(NCC1CCOCC1)c1n[nH]cc1NC(=O)c1c(F)cccc1F | FLT3 N841I | binding | competition with immobilised ligand | 1 µM | 100 |
| CC(=O)N1CCC(c2ccc(C(=O)NC(=N)N)cc2C(F)(F)F)CC1 | FLT3 K663Q | cell-free assay | competition with immobilised ligand | 1 µM | 100 |
| FC(F)(F)Oc1cccc(-c2cnc3ccc(-c4ccncc4)nn23)c1 | FLT3 | cell-free assay | competition with immobilised ligand | 5 µM | 3.6 |
| O=C(c1ccc(Nc2ncc(Cl)c(-c3ccc(Cl)s3)n2)cc1)N1CCC(N2CCCC2)CC1 | FLT3 | binding | competition with immobilised ligand | 1 µM | 10 |
| CN1CCN(c2ccc(Nc3nccc(-c4ccccc4)n3)cc2C(F)(F)F)CC1 | FLT3 D835H | binding |  | 10 µM | 0.2 |
| c1cncc(-c2cccc(Nc3nccc(NC4CCCCC4)n3)c2)c1 | FLT3 N841I | binding | competition with immobilised ligand | 10 µM | 1.6 |
| CN(c1nccc(-c2cnn3ncccc23)n1)C1CC1 | FLT3 R834Q | binding |  | 1 µM | 100 |
| CN1CCN(c2ccc(Nc3nccc(-c4cccc([N+](=O)[O-])c4)n3)cc2C(F)(F)F)CC1 | FLT3 D835V | binding |  | 10 µM | 0 |
| O=C(NCCCN1CCOCC1)c1ccc(Nc2ncc(Cl)c(-c3ccc(Cl)s3)n2)cc1 | FLT3 autoinhibited | binding | competition with immobilised ligand | 1 µM | 5.5 |
| C[C@@H]1CCN(c2nccc(-c3cnn4ncccc34)n2)C1 | FLT3 | binding |  | 1 µM | 100 |
| Nc1ncc2c(n1)-c1c([nH]c3ccc(C#CC4CC4)cc13)CCCC2 | FLT3 D835V | binding | competition with immobilised ligand | 1 µM | 92 |
| Cc1cnc(Nc2ccc(C(=O)N3CCC(N4CCCC4)CC3)cc2)nc1-c1cc2ccccc2s1 | Receptor-type tyrosine-protein kinase FLT3 (FLT3, Homo sapiens, UniProt P36888, F691L/ITD) | binding | competition with immobilised ligand | 1 µM | 18 |
| NS(=O)(=O)c1cc(NC(=O)C2(c3ccccc3Cl)CC2)ccc1Oc1cccc(Cl)c1 | FLT3 K663Q | cell-free assay | competition with immobilised ligand | 1 µM | 100 |
| COc1ccnn2ncc(-c3ccnc(N(C)C)n3)c12 | FLT3 K663Q | binding |  | 1 µM | 100 |
| O=C(NCCCN1CCOCC1)c1ccc(Nc2nccc(-c3cc4ccccc4s3)n2)cc1 | FLT3 K663Q | binding | competition with immobilised ligand | 1 µM | 35 |
